# UBC13 polyUb: blocks human UBC13 polyubiquitin chain formation | hit rate 0.47% among 330,000 | P61088 | TR-FRET | inhibition, % at 20 µM; in the data active means inhibition above about 45%, passing the limit was not always enough
# Target sequence (P61088 whole entry, looked up): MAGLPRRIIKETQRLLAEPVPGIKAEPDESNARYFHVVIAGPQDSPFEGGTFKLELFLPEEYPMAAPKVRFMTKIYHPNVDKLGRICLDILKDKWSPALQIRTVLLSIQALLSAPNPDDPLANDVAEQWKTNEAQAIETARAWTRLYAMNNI
# PP1 inh: counter-screen for PP5 inhibitors: inhibitors of human PP1-alpha | purified PP1alpha, OMFP fluorescence | inhibition, % at 6.7 µM | hit rate 0.9% among 320,000 | P62136;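 active means inhibition above the mean inhibition of all tested compounds plus 3 SD, computed separately for each screening campaign, cut at about 15% in these data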
# Target sequence (P62136 whole entry, looked up): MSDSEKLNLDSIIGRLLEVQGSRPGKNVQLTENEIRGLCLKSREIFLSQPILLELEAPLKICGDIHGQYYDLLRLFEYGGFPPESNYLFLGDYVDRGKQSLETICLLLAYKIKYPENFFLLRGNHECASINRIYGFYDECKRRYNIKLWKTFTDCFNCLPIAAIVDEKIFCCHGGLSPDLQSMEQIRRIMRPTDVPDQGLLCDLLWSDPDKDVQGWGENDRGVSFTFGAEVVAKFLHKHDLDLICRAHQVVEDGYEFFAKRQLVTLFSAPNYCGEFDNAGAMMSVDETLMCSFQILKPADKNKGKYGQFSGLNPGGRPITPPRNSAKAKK
# AI-2 QS modul: Vibrio harveyi AI-2 quorum sensing modulation; Vibrio harveyi JMH597 AI-2 luminescence/OD600 ratio, 9 h; hits give low values; strain lacks LuxN and CqsS sensors; 0 = neutral-control median; activity change, % at 7.5 µM; hit rate 0.4% among 300,000; in the data active means activity change below about -75%, passing the limit was not always enough;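 further: luminescence divided by OD600 gain over 9 h not by final OD600 alone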
# p-CIP stab down: lowers stability of the mouse p/CIP coactivator protein; F442A p/CIP-EGFP cells, EGFP fluorescence, 16 h; AID 1984; decrease of EGFP signal, % at 10 µM; hit rate 0.01% among 290,000;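 active means EGFP signal decrease of at least 30% at 10 µM or well 3 SD below plate mean, unless failing retest; inactive means the rest, including hits failing retest or dose response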
# T cruzi repl: blocks replication of Trypanosoma cruzi. inhibition, % (test concentration not listed). T. cruzi beta-gal in NIH3T3, luminescence, 90 h. hit rate 1.4% among 300,000;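 active means mean inhibition across valid replicates above about 55%, limit read from the data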;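 further: signal also drops with host cell toxicity which is not excluded here; 0% = plate median of DMSO wells and 100% = zero luminescence signal; higher percent means less beta-gal luminescence so fewer parasites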
#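 Read-out: Parasite load inhibition, % | Test system: Mouse NIH/3T3 fibroblasts infected with β-gal-expressing T. cruzi Tulahuen C4 | Amount: 5,000 cells/well | Medium: DMEM, 2% fetal bovine serum | Signal: GalScreen β-gal luminescence, detergent lysis, 60 min | Timing: 3 h attach, ≥90 h co-culture | Also added: Tulahuen C4 trypomastigotes, 5000/well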
# Active calls of the source: *; nt = no result shown. Hits are enriched below; roughly 2.8% of the tested compounds scored in any of these assays.
SMILES,UBC13 polyUb,PP1 inh,AI-2 QS modul,p-CIP stab down,T cruzi repl
Cc1cc(C)c2[nH]c(=O)c(CN(Cc3cccs3)C(=S)NCc3ccco3)cc2c1,-11,16*,16,-2,16
CCN(CC)S(=O)(=O)c1ccc2oc(SCC(=O)Nc3cc(C)on3)nc2c1,-3,1,35,nt,60*
O=C(COC(=O)CC1CCCC1)Nc1ccc(Br)cc1F,8,nt,nt,nt,nt
O=c1cc(CSc2ccc(Cl)cc2)nc(-c2ccccn2)[nH]1,-30,16*,28,-7,59*
CC(C)Cc1ccc(CN2CCCC(NC(=O)c3nn(C)c(=O)c4ccccc34)C2)cc1 (stereo unspecified),-1,nt,14,-8,60*
COc1ccc(Cc2nc(-c3ccc(-n4cccc4)cc3)no2)cc1,38,1,9,3,-5
C=CCn1c(SCc2nc3ccccc3c(=O)[nH]2)nc2scc(C3CC3)c2c1=O,14,9,21,-7,-2
O=C(CCl)Nc1cccc(Oc2cnccn2)c1,4,-2,-16,-4,1
Nc1nc2ccc(Oc3ccccc3)cc2s1,nt,nt,-81*,-7,-29
COc1ccc(CCCC(=O)N/N=C/c2cccc(OC)c2O)cc1C,-20,17*,0,-12,-13
Cc1ccc(S(=O)(=O)N2CCOCC2)cc1NC(=O)CN1CCC(Cc2ccccc2)CC1,10,1,11,2,49
O=C(/C=C/c1ccc([N+](=O)[O-])cc1)N(c1ccccn1)C1CCCCC1,-25,0,26,-31,22
COc1ccc2c(c1)C=C(CN1CCC(CO)(CCc3ccccc3)CC1)CO2,-8,-3,14,-4,45
c1ccc(-c2cc3nccc(-c4ccccn4)n3n2)cc1,-8,0,22,-10,7
Cc1nc(NC(=O)c2ccco2)sc1-c1csc(Nc2ccc(Cl)cc2Cl)n1,-27,0,30,-16,59*
CN(CCNC(=O)C1CC(=O)N(c2ccc(F)c(Cl)c2)C1)Cc1ccccc1 (stereo unspecified),1,-2,-1,-10,60*
CCc1ccc(Nc2n[n+](-c3ccccc3)c(-c3ccc(SC)cc3)s2)cc1,9,7,20,-2,32
COc1ccc(CC(=O)NCC2CCCN(Cc3ccc(SC)cc3)C2)cc1 (stereo unspecified),-5,-2,-1,0,68*
O=C(CCc1nnc(CCCCc2ccccc2)o1)NCCc1cccnc1,12,-3,23,-8,60*
Cc1cc(OCCOCCN2CCCC2)ccc1C(C)C,7,-4,24,-10,57*
CC12CCC(c3c(C(=O)O)nn(-c4ccccc4)c31)C2(C)C (stereo unspecified),-4,17*,10,2,-13
CN(C)C=Nc1ncc2c3ccccc3n(CCN(C)C)c2c1C#N,-8,1,4,-2,26
CC(C)OC(=O)C(=O)NNc1ccccc1,-20,-5,31,-8,58*
Cc1[nH]c(=O)nc(SCc2ccc(Cl)c(Cl)c2)c1C#N,-4,-1,42,-14,-9
CCOc1ccccc1CN1CCCC(CNC(=O)Cc2ccc(OC)cc2)C1 (stereo unspecified),-6,-1,-6,-7,59*
SMILES,UBC13 polyUb,PP1 inh,AI-2 QS modul,p-CIP stab down,T cruzi repl
O=C(COc1ccccc1)N1CCN(c2nnc(-c3ccccc3)c3ccccc23)CC1,5,-1,13,18,55*
COc1ccc2[nH]c3c(c2c1)CCN1C(=O)N([C@@H](C)C(=O)NC2CC2)C(=O)[C@]31C,3,-4,4,-7,-20
COc1ccccc1-c1nc(COc2ccc(Cl)cc2Cl)no1,0,-5,4,-12,18
COc1ccc(-c2ccc([C@H]3[C@@H]4C=CCC[C@@]4(C)C(=O)N3Cc3ccccc3)c(F)c2)cc1OC,10,7,12,-2,67*
O=C(COc1ccccc1C(=O)NCc1ccncc1)Nc1ccc(Br)cc1,2,1,3,-45,57*
O=c1c2ccccc2nc(/C=C/c2ccc([N+](=O)[O-])o2)n1CCCO,-6,-2,-84*,-64,62*
c1ccc(COc2ccccc2CNC23CC4CC(CC(C4)C2)C3)cc1,23,-6,35,-8,56*
COC(=O)Nc1ccc(S(=O)(=O)N2CCCc3ccccc32)cc1,-2,-2,15,9,-73
Cc1nc(-c2ccccc2)sc1C1(C)CC(c2c(Cl)cccc2Cl)=NO1 (stereo unspecified),0,-4,19,0,11
O=C(NCc1ccco1)c1cc2n(n1)C(C(F)(F)F)CC(c1ccc(Cl)c(Cl)c1)N2 (stereo unspecified),-2,-3,6,-8,55*
CN(C)CCCNc1c2ccccc2nc2ccccc12,21,2,29,-11,68*
O=C(N/N=C/c1ccncc1)c1ccc(NC(=O)c2ccc(Cl)cc2)cc1,-27,30*,3,-6,6
COc1ccc(/C=N/NC(=O)c2nn(-c3ccccc3)c(=O)c3c(N)scc23)cc1,-30,7,24,0,3
O=C(Nc1cccc(C(F)(F)F)c1)Nc1ccc2[nH]c(=O)[nH]c2c1,3,2,5,-2,-2
Cc1cccc(NC(=S)N(CCc2nc3cc(C)c(C)cc3[nH]2)Cc2cccnc2)c1,20,-3,-5,-17,79*
COCCN(C(=O)COC(=O)CSc1ccc(Cl)cc1)c1c(N)n(Cc2ccccc2)c(=O)[nH]c1=O,2,-2,18,nt,-4
CCN(c1ccccc1)S(=O)(=O)c1cc(C(=O)Nc2ccc(Br)cc2)ccc1F,-8,6,-2,-9,57*
CC(C)(C)OC(=O)NCCCCCNC(=O)c1ncn(Cc2ccccc2)c1C(=O)NCCCCCNC(=O)OC(C)(C)C,-16,nt,nt,nt,nt
COc1ccc([C@H]2/C=C\CN(S(=O)(=O)c3ccc4ccccc4c3)[C@@H](C)C(=O)N2Cc2ccc(F)cc2)cc1,-12,7,4,nt,59*
O=C(CCCC(=O)c1ccc(F)cc1)c1ccc(F)cc1,2,-2,-58,-6,-5
COc1ccc(/C=C/C(=O)N2c3ccccc3Sc3ccc(C(F)(F)F)cc32)cc1,-8,8,42,-8,57*
COc1ccc(S(=O)(=O)NCC(=O)Nc2ccc(F)cc2)cc1,-4,-4,nt,nt,nt
CC(C)(C)c1ccc(C2CC2C(=O)N/N=C\c2ccc[nH]2)cc1 (stereo unspecified),-2,3,-67,-32,60*
COc1ccc(NC(=O)c2cccc(Cn3cc(Br)c([N+](=O)[O-])n3)c2)c(C)c1,5,6,21,11,68*
CC(=O)c1cccc(NC(=O)NCc2ccc3c(c2)OCO3)c1,4,-2,-23,7,-2
